GSK3B inh = blocks human GSK3beta kinase activity; 0.038% of 300,000 active; AID 2097; GST-GSK3beta kinase, ADP-Glo luminescence, 60 min; active compounds read low; activity score (negative = inhibition), % at 10 µM; P49841;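 active = more than half of replicate wells score below -50%, meaning over 50% inhibition versus plate controls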
Target sequence (P49841 whole entry, looked up): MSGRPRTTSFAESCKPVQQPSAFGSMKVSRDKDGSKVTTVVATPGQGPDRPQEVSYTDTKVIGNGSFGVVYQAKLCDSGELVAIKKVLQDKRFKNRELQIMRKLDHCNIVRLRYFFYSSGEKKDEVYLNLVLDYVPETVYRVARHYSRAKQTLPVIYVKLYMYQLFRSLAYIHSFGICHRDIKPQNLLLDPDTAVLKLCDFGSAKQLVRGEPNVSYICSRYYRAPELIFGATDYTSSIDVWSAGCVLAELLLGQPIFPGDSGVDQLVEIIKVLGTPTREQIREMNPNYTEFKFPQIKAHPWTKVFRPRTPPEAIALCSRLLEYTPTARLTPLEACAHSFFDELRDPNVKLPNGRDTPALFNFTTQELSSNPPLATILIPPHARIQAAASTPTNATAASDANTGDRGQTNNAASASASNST
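Test system: GST-fused GSK3beta enzyme, cell-free | Quantity: 1.6 ng GST-GSK3beta enzyme per well | Reagent: 25 µM ATP with peptide substrate | Schedule: 60 min enzyme reaction, room temperature | Signal: Luminescent ADP-Glo measurement of ADP formed | Read-out basis: Score relative to plate controls | Control set: DMSO and 20 µM GW8510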
CDK5 p35 inh = blocks human CDK5/p35 kinase activity | Q00535+Q15078 | Recombinant CDK5/p35, ADP-Glo luminescence, 60 min | inhibition, % at 10 µM | 0.01% of 330,000 active | AID 488839;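 active = highest replicate inhibition of at least 50% and at least 75% of replicates reaching 50%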
GSK3A inh = inhibitors of human GSK-3 alpha kinase; ADP-Glo luminescence, 60 min; inhibition, % at 10 µM; 0.1% of 320,000 active; P49840;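 active = more than half of replicates show inhibition above 20%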;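 note: GST-tagged GSK-3 alpha with peptide substrate and 25 µM ATP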
STK33 kinase inh = human STK33 kinase inhibition; 0.073% of 320,000 active; Q9BYT3; AID 2661; inhibition, % at 10 µM; purified STK33, MBP phosphorylation, ADP-Glo luminescence;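 active = inhibition at or above 25%, using the most active replicate where run in duplicate; inactive = inhibition below 25%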
Dyrk1A ADPGlo = inhibitors of rat Dyrk1A kinase; inhibition, % at 12.5 µM; 0.43% of 310,000 active; ADP-Glo luminescence, NFATc1 peptide; Q63470; in the data active = inhibition above about 50%
ADP-Glo artifact = ADP-Glo luciferase interference, Dyrk1A counter-screen; shares compounds with Dyrk1A ADPGlo; ADP-Glo luciferase artifact assay, no Dyrk1A, luminescence; AC50, µM (titrated, usually from 12 µM); 1,300 tested, under 10 active; AID 588348;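 active = fitted half-maximal dose AC50 no more than ten times the top valid tested dose, with luminescence dropping as dose rises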
Large screens that a line does not name were inactive (follow-up assays come after a bar, where shown). Shown is part of a subset that was picked to be rich in hits.

C/C(=N\Nc1nc(C(C)(C)C)cs1)c1ccccc1	none
COc1ccc2cc(C(N)=O)c(=Nc3ccc(C)cc3)oc2c1	none
Nc1ccc(C(=O)Nc2nc3ccccc3s2)cc1	Dyrk1A ADPGlo 56 | ADP-Glo artifact inactive
C[C@@H]1O[C@@H](O[C@H]2[C@H](O)[C@@H](O)[C@H](Oc3c(-c4ccc(O)cc4)oc4cc(O)cc(O)c4c3=O)O[C@@H]2CO)[C@H](O)[C@H](O)[C@H]1O	none (no result: GSK3B inh)
Cc1occc1C(=O)/C(C#N)=C/c1ccc(O)c(Br)c1	Dyrk1A ADPGlo 67 | ADP-Glo artifact inactive
Cc1ccc(NC(=O)c2ccc(S(=O)(=O)N3CCC(C)CC3)cc2)nc1	none (no result: GSK3A inh, STK33 kinase inh)
O=C1CCN2C=Nc3cccc4ccc1c2c34	Dyrk1A ADPGlo 73 | ADP-Glo artifact inactive
CCOC(=O)c1ccc(NC(=S)Nc2ccc(Br)cc2N)cc1	Dyrk1A ADPGlo 63 | ADP-Glo artifact inactive
CN(C)S(=O)(=O)c1ccc(Cl)c(C(=O)Nc2cccc3ncccc23)c1	Dyrk1A ADPGlo 85.2 (no result: GSK3B inh) | ADP-Glo artifact inactive
O=C(/C=C/c1ccccc1)Nc1cccnc1Oc1ccccc1F	Dyrk1A ADPGlo 51 | ADP-Glo artifact inactive
Cc1ccc(NC2=C(N3CCCCC3)C(=O)c3ccccc3C2=O)cc1	Dyrk1A ADPGlo 51.6 | ADP-Glo artifact inactive
Cc1cccc(OCC(=O)Nc2nc3ccc([N+](=O)[O-])cc3s2)c1C	none
Clc1ccc2[nH]c3c(c2c1)CCc1cn[nH]c1-3	Dyrk1A ADPGlo 51 | ADP-Glo artifact inactive
COc1ccc2cc(C(=O)N/N=C/c3cc(OC)c(OC)c(OC)c3)[nH]c2c1	Dyrk1A ADPGlo 54 | ADP-Glo artifact inactive
O=C(OCc1nnc(-c2ccccc2)o1)c1ccc2c(c1)OCO2	none
N#C/C(=N\Nc1cccc([N+](=O)[O-])c1)C(=O)c1ccc(Br)cc1	Dyrk1A ADPGlo 78.4 | ADP-Glo artifact inactive
N#C/C(=C/c1ccc(O)c(O)c1)c1nc2ccccc2[nH]1	Dyrk1A ADPGlo 67 | ADP-Glo artifact inactive
COc1ccc2c(c1)c(=O)oc1c(C)c(OCc3cc(C(=O)O)oc3C)ccc12	Dyrk1A ADPGlo 51 | ADP-Glo artifact inactive
O=C(c1ccc2c3n(nc2c1)-c1ccccc1CO3)N1CCOCC1	GSK3A inh 51, STK33 kinase inh 43, Dyrk1A ADPGlo 59 | ADP-Glo artifact 9µM
CCOC(=O)C1=C(C)OC(N)=C(C#N)C1c1ccc(O)c(OC)c1 (stereo not drawn)	Dyrk1A ADPGlo 51.4 | ADP-Glo artifact inactive
CCCCCCCCN1[C@@H](CC(C)=O)c2cc(C(F)(F)F)ccc2S1(=O)=O	none
O=C(Nc1cccc(-c2nn[nH]n2)c1)c1ccc(Cl)s1	Dyrk1A ADPGlo 76 | ADP-Glo artifact inactive
Cc1c(C(=O)O)cccc1-n1c(C)cc(/C=N/Nc2ccc([N+](=O)[O-])cn2)c1C	Dyrk1A ADPGlo 58.8 | ADP-Glo artifact inactive
O=C(Cn1c(-c2cncs2)nc2ccccc21)NCc1ccccc1	Dyrk1A ADPGlo 60 | ADP-Glo artifact inactive
Cc1ccc(C(=O)Oc2cccnc2)cc1[N+](=O)[O-]	none
c1cncc(-c2nc(NCCCn3ccnc3)c3ccccc3n2)c1	GSK3B inh -55, GSK3A inh 71, Dyrk1A ADPGlo 75 | ADP-Glo artifact inactive
CCOC(=O)c1nnc(-c2ccc(C)cc2)nc1Sc1ccc(Cl)cc1	Dyrk1A ADPGlo 55 | ADP-Glo artifact inactive
Fc1ccc(C2Nc3cccc4cccc(c34)N2)cc1	Dyrk1A ADPGlo 52 | ADP-Glo artifact inactive
CCN(c1ccccc1)S(=O)(=O)c1ccc2[nH]c(=O)c(=O)[nH]c2c1	none
O=[N+]([O-])c1ccc(O)c(/C=N/n2c(-c3ccccc3)n[nH]c2=S)c1	Dyrk1A ADPGlo 56.6 | ADP-Glo artifact inactive
CC(C)CCNc1nc(N)c([N+](=O)[O-])c(NC2CCCCC2)n1	none
CCCCn1c(NCCO)nc2ccccc21	Dyrk1A ADPGlo 57.8 | ADP-Glo artifact inactive
O=C(O)/C=C/c1ccc(O)cc1	Dyrk1A ADPGlo 57 | ADP-Glo artifact inactive
CCc1c(O)nc(SCC(=O)Nc2nc3ccccc3s2)n(-c2ccccc2)c1=O	none (no result: Dyrk1A ADPGlo)
N#CC(C#N)=C1NC(N)=C(C#N)C(c2ccccc2)=C1C#N	Dyrk1A ADPGlo 66 | ADP-Glo artifact inactive
CCOC(=O)c1cnc2ccc(C(=O)OC)cc2c1Nc1ccc(C(=O)O)cc1	none
Cc1ccc(-c2cc(O)cc3sc(=O)oc23)cc1C	Dyrk1A ADPGlo 54 (no result: GSK3A inh) | ADP-Glo artifact inactive
c1ccc(Sc2ncccn2)nc1	none
Cc1cc(N)c2ccccc2n1	none
COc1ccc2c(Cl)c(C(=O)N/N=C3\CCCC(=O)C3)sc2c1	Dyrk1A ADPGlo 81 | ADP-Glo artifact inactive
O=C(Nc1ccc(Cl)c(S(=O)(=O)N2CCCCC2)c1)c1ccncc1	none (no result: GSK3B inh, GSK3A inh, STK33 kinase inh)
Cc1cccc(NC(=S)NNC(=O)c2ccccc2Br)c1	none
CC(=O)Nc1ccc(Nc2cc(C)nc3c(-c4ccccc4)cnn23)cc1	Dyrk1A ADPGlo 54.9 (no result: GSK3B inh) | ADP-Glo artifact inactive
c1ccc(Cc2nnc3sc(-c4ccc5c(c4)OCCO5)nn23)cc1	Dyrk1A ADPGlo 80 | ADP-Glo artifact inactive
COc1ccc(C(=O)Nc2nnc(S(=O)(=O)N(C)Cc3ccccc3)s2)cc1	none
O=C1CN(C(=O)C2CCC(=O)N(CCc3ccc(Cl)cc3)C2)CCN1 (stereo not drawn)	Dyrk1A ADPGlo 54 | ADP-Glo artifact inactive
Cn1c2ccccc2c2cc(/C=N/NC(=O)c3cc(O)cc(O)c3)ccc21	none
CN1CCc2c(sc3nc(NN)n(-c4ccc(Cl)cc4)c(=O)c23)C1	Dyrk1A ADPGlo 63 | ADP-Glo artifact inactive
O=C(CSc1nc(-c2ccco2)cc(C(F)(F)F)n1)NCCCn1ccnc1	Dyrk1A ADPGlo 58 | ADP-Glo artifact inactive
CC1=C(C(=O)OCc2ccc3c(c2)OCO3)C(c2ccc(F)cc2)NC(=O)N1 (stereo not drawn)	GSK3A inh 50.9, Dyrk1A ADPGlo 70.2 | ADP-Glo artifact inactive
N#C/C(=C\c1cccs1)c1nc2ccccc2[nH]1	none
Cc1cccc(CNc2ncnc3ccc(-c4ccc5c(c4)OCO5)cc23)c1	Dyrk1A ADPGlo 51 (no result: GSK3B inh) | ADP-Glo artifact inactive
O=C(Nc1ccc2cn[nH]c2c1)c1c(Cl)cccc1Cl	Dyrk1A ADPGlo 51 | ADP-Glo artifact inactive
O=C(CS(=O)(=O)Cc1ccccc1)N1CCc2ccccc2C1	none (no result: GSK3A inh, STK33 kinase inh)
CC(C)NC(=O)/C(=C\c1cccc([N+](=O)[O-])c1)NC(=O)c1ccccc1	none
COc1cccc(NC(=O)c2sc(NC(=O)c3ccncc3)nc2C)c1	Dyrk1A ADPGlo 54 | ADP-Glo artifact inactive
CCOC(=O)C1CCCN(c2c(NCCCN3CCCC(C)C3)c(=O)c2=O)C1 (stereo not drawn)	Dyrk1A ADPGlo 59.4 | ADP-Glo artifact inactive
Oc1[nH]c2ccccc2c1N=Nc1ccc(C(F)(F)F)cn1	none
CCCCCCCCN1[C@@H](CC(=O)OC)c2cc(C(F)(F)F)ccc2S1(=O)=O	Dyrk1A ADPGlo 50 | ADP-Glo artifact inactive
FC(F)(F)c1ccc(C2Nc3cccc4cccc(c34)N2)cc1	none (no result: GSK3B inh, GSK3A inh, STK33 kinase inh)
Cc1ccc2[nH]c3c(c2c1)CN(C(C)C)CC3	none
CN(C)C(=O)CSc1ncnc2scc(-c3ccccc3)c12	none
CC(=O)OC1CCC2(C)C(CCC3C2CC(=NO)C2(C)C(C(C)OC(C)=O)CCC32)C1 (stereo not drawn)	none (no result: GSK3B inh, GSK3A inh, STK33 kinase inh)
O=C(CSc1nc2c(c(=O)n1-c1ccc(Cl)cc1)SCC2)N1CCCC1	none (no result: GSK3A inh)
CC1(C)Cc2cccc(C(=O)Nc3ccc(Cl)cc3)c2O1	none
